The target in series [1] is T1, Steryl-sulfatase (Homo sapiens, UniProt P08842).
T1 sequence (P08842 whole entry): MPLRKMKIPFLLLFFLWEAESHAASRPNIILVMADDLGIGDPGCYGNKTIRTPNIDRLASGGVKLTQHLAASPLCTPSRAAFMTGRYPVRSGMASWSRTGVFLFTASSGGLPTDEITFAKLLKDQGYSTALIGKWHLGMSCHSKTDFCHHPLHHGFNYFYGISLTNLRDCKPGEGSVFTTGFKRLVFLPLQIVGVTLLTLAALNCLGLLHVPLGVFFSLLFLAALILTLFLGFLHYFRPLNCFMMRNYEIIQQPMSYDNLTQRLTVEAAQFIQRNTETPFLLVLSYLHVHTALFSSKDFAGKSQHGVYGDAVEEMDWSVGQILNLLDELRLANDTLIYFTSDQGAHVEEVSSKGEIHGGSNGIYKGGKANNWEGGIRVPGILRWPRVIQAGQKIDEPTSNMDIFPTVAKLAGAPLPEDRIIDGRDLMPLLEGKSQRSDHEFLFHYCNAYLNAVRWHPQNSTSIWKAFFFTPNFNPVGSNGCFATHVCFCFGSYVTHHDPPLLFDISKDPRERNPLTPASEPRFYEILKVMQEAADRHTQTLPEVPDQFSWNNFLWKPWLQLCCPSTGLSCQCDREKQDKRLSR
Description: Inhibitory activity against purified human steroid sulfatase (STS). The method, boiled down: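 Human STS from stably transfected recombinant CHO cells, microsomal fraction solubilized in Triton X-100 and purified by chromatography to >95%. Enzyme (0.6 units) mixed with 4-MUS, 0.75 mM before mixing, in 0.1 M Tris-HCl pH 7.5, 0.1% Triton. Compounds at graded concentrations from ethanol stocks (final ethanol ≤2%). Incubation 60 min, 37 °C. Stopped with 0.2 M NaOH. Fluorescence ex 355/em 448 nm. IC50 from nonlinear regression; mean of triplicates.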

Series [2] in a line: Inhibition constant as dissociation constant of the noncovalent (STS) enzyme-inhibitor complex. The format is ADME. The method, boiled down:
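Human placental microsomes (about 10 mg/mL protein) preincubated with inhibitor dilutions in 0.1 M Tris-HCl pH 7.5 for 1-20 min. Free inhibitor removed with dextran-coated charcoal. Residual activity measured in the supernatant with 4-MUS (1.5 mM before mixing), 20 min at 37 °C, stopped with NaOH, ex 355/em 460 nm. kapp from double-exponential fits. KI and kinact from a double-reciprocal plot of kapp against inhibitor concentration.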

The nature of series [3]: Rate constant of inactivation.
Series [4] can be described thus: Ratio of kinact (rate constant of inactivation) to that of KI (inhibition constant) indicates efficacy of irreversible inhibition.

Broadly, the IC50 is the concentration that inhibits the measured activity by half. Low readings indicate greater potency in that assay, high ones weaker potency in that assay. By kinact is commonly meant the rate constant of inactivation at saturating inhibitor. In the case of `NS(=O)(=O)Oc1ccc2oc(C3CCCC3)cc(=O)c2c1`, the IC50 in series [1] was found to be 134 nM. In addition, in series [2], the Ki was found to be 730 nM. For the same molecule, in series [3], the kinact worked out at 0.011 s⁻¹.

As to `CC(C)(C)c1cc(=O)c2cc(OS(N)(=O)=O)ccc2o1`, the half-inhibitory concentration (IC50) in series [1] turned out to be 22 nM. The molecule also yielded a Ki in series [2] of 900 nM. In addition, the kinact in series [3] is 0.07 s⁻¹.

Take `NS(=O)(=O)Oc1ccc2c(=O)c(C3CCCCC3)coc2c1`: inhibition in series [1] was half-maximal at 50 nM (IC50). The same molecule returned a Ki in series [2] of 1200 nM. Besides, the kinact in series [3] turned out to be 0.07 s⁻¹.

Turning to `NS(=O)(=O)Oc1ccc2c(c1)CCC(C1CCCCC1)O2` (centres undefined), 11200 nM corresponded to half-maximal inhibition in series [1] (IC50). Besides, the Ki in series [2] is 32000 nM. Besides, in series [3], the kinact worked out at 0.016 s⁻¹.

`NS(=O)(=O)Oc1ccc2oc(Cc3ccccc3)cc(=O)c2c1` came in with an IC50 in series [1] of 1620 nM.

Molecule `NS(=O)(=O)Oc1ccc2c(c1)C(O)CC(C1CCCCC1)O2` (centres undefined) returned an IC50 in series [1] of 24300 nM. Further, the Ki in series [2] was 53700 nM. Further, the kinact in series [3] amounted to 0.018 s⁻¹.

Consider `NS(=O)(=O)Oc1ccc2oc(C3CCCCCCCCCCC3)cc(=O)c2c1`, for which the IC50 in series [1] came to 45 nM. In addition, the Ki in series [2] was found to be 1100 nM. Also, the kinact in series [3] was determined as 0.04 s⁻¹.

Turning to `CCCc1cc(=O)c2cc(OS(N)(=O)=O)ccc2o1`, the IC50 in series [1] was determined as 722 nM.

In the case of `NS(=O)(=O)Oc1ccc2c(=O)cc(C3CCCCC3)oc2c1`, it took 6330 nM to reach half-maximal inhibition in series [1] (IC50). The same molecule returned a Ki in series [2] of 24000 nM. Also, the kinact in series [3] was found to be 0.02 s⁻¹.

Turning to `NS(=O)(=O)Oc1ccc2sc(C34CC5CC(CC(C5)C3)C4)cc(=O)c2c1`, the IC50 in series [1] came out at 0.34 nM. In series [2], this molecule had a Ki of 210 nM. The kinact in series [3] was 0.115 s⁻¹.

In series [1], `CC1(C)C(c2cc(=O)c3cc(OS(N)(=O)=O)ccc3o2)C1(C)C` showed an IC50 of 45 nM.

In series [1], `NS(=O)(=O)Oc1ccc2c(c1)C(=O)CC(C13CC4CC(CC(C4)C1)C3)O2` (centres undefined) showed an IC50 of 140 nM. In series [2], this molecule displayed a Ki of 1860 nM. Besides, the kinact in series [3] amounted to 0.017 s⁻¹.

Take `NS(=O)(=O)Oc1ccc2oc(CCc3ccccc3)cc(=O)c2c1`: in series [1], 190 nM corresponded to half-maximal inhibition (IC50).

Molecule `NS(=O)(=O)Oc1ccc2c(c1)C(O)CC(C13CC4CC(CC(C4)C1)C3)O2` (centres undefined) showed an IC50 in series [1] of 291 nM.

`NS(=O)(=O)Oc1ccc2oc(C3C4CC5CC3CC5C4)cc(=O)c2c1` (centres undefined) had a 50% inhibitory concentration (IC50) in series [1] of 11 nM. Moreover, the Ki in series [2] stood at 220 nM. For the same molecule, in series [3], the kinact is 0.042 s⁻¹.

The molecule `NS(=O)(=O)Oc1ccc2c(c1)C(=O)CC(c1ccccc1)O2` (centres undefined) returned an IC50 in series [1] of 2580 nM.

Molecule `CC(C)(C)c1cc(=O)c2cc(OS(N)(=O)=O)ccc2s1` came in with an IC50 in series [1] of 5.6 nM.

`NS(=O)(=O)Oc1ccc2c(c1)C(=O)CC(C1CCCCC1)O2` (centres undefined) yielded an IC50 in series [1] of 280 nM.

Consider `NS(=O)(=O)Oc1ccc2sc(-c3ccccc3)cc(=O)c2c1`, for which, in series [1], half-maximal inhibition (IC50) was put at 62 nM.

For `NS(=O)(=O)Oc1ccc2oc(C3CCCCC3)cc(=O)c2c1`, in series [1], the IC50 is 62 nM. In addition, in series [2], the Ki came out at 1000 nM. Besides, the kinact in series [3] amounted to 0.035 s⁻¹.

On to `CCCCCCCCC(C)(C)c1cc(=O)c2cc(OS(N)(=O)=O)ccc2o1`, for which the IC50 in series [1] amounted to 78 nM.

`CCCCCC12CCC(c3cc(=O)c4cc(OS(N)(=O)=O)ccc4o3)(CC1)CC2` displayed an IC50 in series [1] of 11 nM. The molecule also came in with a Ki in series [2] of 500 nM. Further, in series [3], the kinact amounted to 0.074 s⁻¹.

Molecule `NS(=O)(=O)Oc1ccc2c(=O)c(-c3ccccc3)coc2c1` yielded an IC50 in series [1] of 437 nM.

As to `CCCc1cc(=O)c2ccc(OS(N)(=O)=O)cc2o1`, the IC50 in series [1] is more than 100000 nM.

`NS(=O)(=O)Oc1ccc2oc(-c3ccccc3)cc(=O)c2c1` came in with an IC50 in series [1] of 672 nM.

`CCCCCCCCCc1cc(=O)c2cc(OS(N)(=O)=O)ccc2o1` registered a half-maximal inhibitory concentration (IC50) in series [1] of 403 nM. Besides, the “K inact/Ki” value in series [4] was 0.35 10e4 M-1 s-1. Also, in series [2], the Ki was 1700 nM. In series [3], the maximal inactivation rate constant (kinact) came to 0.006 s⁻¹.

As to `NS(=O)(=O)Oc1ccc2oc(/C=C/c3ccccc3)cc(=O)c2c1`, the IC50 in series [1] amounted to 1620 nM.

Values taken from ChEMBL document CHEMBL1135790, “2-Substituted 4-(thio)chromenone 6-O-sulfamates: potent inhibitors of human steroid sulfatase” (J Med Chem, 2002).
